# CTSL1 counter: Fasciola hepatica cathepsin L1 inhibitors, primary screen, counter-screen for PFM18AAP inhibitor project, biochemical, QFRET, fluorogenic peptide substrate. recombinant F. hepatica cathepsin L1, Z-Leu-Arg-MCA fluorescence. inhibition, % at 5.96 µM. 300,000 compounds, 0.49% hits. AID 1906, 2009;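 active means inhibition above the mean of all tested compounds plus 3 SD, set per screening campaign, cut at about 17% in these data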;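 further: 0% = plate median of test compound wells and 100% = 1 µM Z-Phe-Ala-diazomethylketone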
# PP5 primary: PP5 phosphatase inhibitors, primary screen, biochemical, fluorescence. Serine/threonine-protein phosphatase 5 (Homo sapiens), P53041. inhibition, % at 6.7 µM. AID 1987, 2009. 320,000 compounds, 0.18% hits. purified PP5c, OMFP substrate fluorescence;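 active means inhibition above the campaign's mean inhibition across all tested compounds plus 3 SD, cut at about 9.5% in these data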;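 further: 0% = DMSO only and 100% = 100 µM cantharidin control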
# UCH37 inh: inhibitors of human UCH37 deubiquitinase, primary screen, biochemical, Ub-AMC cleavage, fluorescence. purified proteasome/UCH37. inhibition, % (concentration not given with the values). 330,000 compounds, 0.33% hits;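 active means mean inhibition over replicate wells above about 20%, limit read from the data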;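 further: 0% = compound-free wells with enzyme and 100% = wells lacking proteasome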
#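 Material: human UCH37 enzyme supplied as purified proteasome complex. Measure: % inhibition of Ub-AMC cleavage fluorescence. Medium: pH 7.4 Tris-HCl (50 mM) with ovalbumin, ATP-MgCl2, DTT. Times: 30 min preincubation with enzyme, 25 min cleavage at room temperature. Detection: AMC fluorescence intensity at 355/460 nm.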
# PP1 inh: PP1-alpha phosphatase inhibitors, primary screen, counter-screen for PP5 inhibitor project, biochemical, fluorescence, OMFP substrate, single point; Serine/threonine-protein phosphatase PP1-alpha catalytic subunit (Homo sapiens), P62136; purified PP1alpha; inhibition, % at 6.7 µM; 320,000 compounds, 0.9% hits; AID 2235, 2010;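 active means inhibition above the mean inhibition of all tested compounds plus 3 SD, computed separately for each screening campaign, cut at about 15% in these data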
# PREPL inhibitor: PREPL enzyme inhibitors, primary screen, biochemical, fluorescence polarization. Prolyl endopeptidase-like (Homo sapiens), Q4J6C6. recombinant PREPL, fluorescence polarization activity-based probe. inhibition, % at 5.96 µM. 320,000 compounds, 0.68% hits;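 further: 0% = enzyme with DMSO and 100% = wells lacking enzyme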
# Target sequence (Q4J6C6 whole entry, looked up): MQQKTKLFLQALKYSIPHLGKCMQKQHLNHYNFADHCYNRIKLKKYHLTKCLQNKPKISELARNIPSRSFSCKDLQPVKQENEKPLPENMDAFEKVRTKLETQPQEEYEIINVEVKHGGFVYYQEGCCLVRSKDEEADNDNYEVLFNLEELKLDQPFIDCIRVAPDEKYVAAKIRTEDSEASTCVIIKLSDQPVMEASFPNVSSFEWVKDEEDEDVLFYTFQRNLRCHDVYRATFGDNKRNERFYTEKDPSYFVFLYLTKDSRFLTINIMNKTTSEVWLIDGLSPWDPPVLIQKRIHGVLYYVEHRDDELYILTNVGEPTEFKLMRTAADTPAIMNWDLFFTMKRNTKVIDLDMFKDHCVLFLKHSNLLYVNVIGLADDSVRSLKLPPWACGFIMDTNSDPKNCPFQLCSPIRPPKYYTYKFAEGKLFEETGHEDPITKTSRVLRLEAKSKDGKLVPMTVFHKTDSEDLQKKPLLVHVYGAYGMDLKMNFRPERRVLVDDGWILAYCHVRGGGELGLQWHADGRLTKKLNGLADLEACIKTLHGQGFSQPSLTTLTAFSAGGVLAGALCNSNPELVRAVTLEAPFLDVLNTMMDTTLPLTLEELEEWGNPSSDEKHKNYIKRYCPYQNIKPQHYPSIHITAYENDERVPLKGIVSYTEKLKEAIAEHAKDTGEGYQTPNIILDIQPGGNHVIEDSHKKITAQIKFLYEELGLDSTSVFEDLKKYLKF
# UBC13 inh: UBC13 polyubiquitin chain formation inhibitors, primary screen, biochemical, TR-FRET, uHTS; Ubiquitin-conjugating enzyme E2 N (Homo sapiens), P61088; inhibition, % at 20 µM; 330,000 compounds, 0.47% hits; in the data active means inhibition above about 45%, passing the limit was not always enough
# PREPL confirm: human PREPL enzyme inhibitors, confirmation, biochemical, fluorescence polarization; shares compounds with PREPL inhibitor; recombinant PREPL, fluorescence polarization activity probe; inhibition, % at 5.96 µM; 2,000 compounds, 67% hits; AID 2803, 2010;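 further: 0% = protein with DMSO and 100% = wells lacking protein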
# * = called active by the depositor; i = inactive; . = not tested or not shown. Sampled rows, rich in hits. Any-hit rate of the full collection: about 2.3%. Unless noted, no stated cut-off is given here; in the data, active means inhibition above about 43%; inactive means the rest.
SMILES,CTSL1 counter,PP5 primary,UCH37 inh,PP1 inh,PREPL inhibitor,UBC13 inh,PREPL confirm
COc1ccc(C2CC(c3cccc(Cl)c3)n3nc(N)nc3N2)cc1 (stereo not drawn),1,0,0,1,55*,8,57*
Nc1[nH]nc2c1NN(c1ccc(Cl)cc1Cl)N2,4,4,3,4,43*,-20,13
CCN(CC)c1ccc(C2Nc3cccc4cccc(c34)N2)cc1,-3,3,.,5,-1,-56,.
CCN1CCn2c3c(c4cc(Cl)ccc42)CCCC31 (stereo not drawn),2,2,-2,-3,38,7,.
Cc1nc2ccccn2c1C(=O)NN=Cc1ccc(CNC(=O)C(=O)Nc2ccccc2)o1,.,.,-1,.,.,.,.
Nc1ccc2nc(CCCCCCCCc3nc4ccc(N)cc4[nH]3)[nH]c2c1,1,-1,4,6,70*,-6,23
O=C(NCc1ccccc1)c1ccc2c(=O)[nH]c3c(C(=O)NCC4CCCO4)sc(=S)n3c2c1 (stereo not drawn),4,1,14,-2,44*,11,64*
CC1=CC(C)(C)Nc2ccc(OC(=O)CCN3C(=O)c4ccccc4C3=O)cc21,-40,4,-8,1,79*,5,78*
CC(C)=CCC/C(C)=C/CNC(=O)CC1C[C@H](C(=O)N2CCOCC2)[C@@]2(C)c3[nH]c4ccccc4c3CCN2C1=O (stereo partly drawn),.,.,3,.,57*,29,33
COc1ccc(-c2oc3ncn(CCN4CCOCC4)c(=N)c3c2-c2ccc(OC)cc2)cc1,4,2,-1,5,48*,21,35
Cc1cccn2c(=O)c(C=NO)c(N3CCOCC3)nc12,.,.,7,.,.,.,.
COc1ccc(C(=O)NN=Cc2ccc(N(C)c3ccccc3)cc2)cc1,.,.,-275,.,.,.,.
NC(=S)N=Nc1c(O)n(CC(=O)Nc2ccccc2)c2ccccc12,8,-2,3,7,13,-5,.
CON=Cc1c(-c2ccccc2)nn(C)c1Cl,.,.,1,.,.,.,.
Cc1ccsc1C=NNC(=O)c1n[nH]c2c1CCC2,.,.,10,.,.,.,.
Cc1ccc(C=NNc2nncn2N)cc1,.,.,5,.,.,.,.
CC(=NNC(=O)CSCc1ccc([N+](=O)[O-])cc1)c1cccc(Br)c1,.,.,2,.,.,.,.
Nc1nc(SCC(=O)c2ccc(Br)s2)n[nH]1,-1,2,-1,2,52*,-11,29
Cc1c(CCOC(=O)c2cccc([N+](=O)[O-])c2)sc[n+]1CC(=O)c1ccccc1,0,-3,1,-1,51*,11,21
Cc1ccc(S(=O)(=O)c2cc(OC(=O)c3ccco3)ccc2OC(=O)c2ccco2)cc1,-7,1,2,1,86*,-10,77*
CN1CCN(C(=O)C2=C[C@@H](c3ccc(C(F)(F)F)cc3)C[C@@H](OCCCCO)O2)CC1,-6,2,4,0,45*,3,54*
CC(=O)N1CCN(c2ccc(NCc3ccc(-c4cccc(Cl)c4)o3)cc2)CC1,.,.,.,.,55*,-2,68*
COc1ccc(C=NNC(=O)Cc2csc(Nc3cccc(C(F)(F)F)c3)n2)c(OC)c1,.,.,-2,.,.,.,.
O=C(N/N=C/c1ccc(OCc2ccccc2)cc1)c1cc[n+](Cc2ccccc2)cc1,6,-1,.,10,53*,21,42
Cc1nc(C(N)=NOC(=O)c2c(-c3ccccc3Cl)noc2C)cs1,.,.,4,.,.,.,.
CCO[C@H]1OC(C(=O)N2CCN(Cc3ccc4c(c3)OCO4)CC2)=C[C@@H](c2ccc3c(c2)OCO3)[C@@H]1CCCO,-3,0,4,-3,49*,8,43

# Compound activity deposited in PubChem by several laboratories.
